Screening data (PubChem)
rRNA inh HTS – selective bacterial rRNA inhibition in E. coli | E. coli WT GFP vs humanized-ribosome RFP mutants, fluorescence, 24 h; active compounds read low; DMSO median 0, no signal -100 | GFP signal change (wild-type ribosome), % (test concentration not listed) | hit rate 1.6% among 350,000 | AID 720706;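 active = significant combined selectivity score with lowered wild-type GFP, culture density cut under 30%, mutant RFP and density less affected; inactive = any of these conditions unmet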
S100A4 inh HTS – S100A4-myosin IIA interaction inhibition | S100A4/TAMRA-MyoIIA peptide fluorescence polarization | hit rate 0.14% among 360,000 | inhibition, % at 10.7 µM | AID 652163;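 active = mean inhibition of at least 70% across replicates, with every replicate also reaching that level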
Target sequence (P26447 whole entry, looked up): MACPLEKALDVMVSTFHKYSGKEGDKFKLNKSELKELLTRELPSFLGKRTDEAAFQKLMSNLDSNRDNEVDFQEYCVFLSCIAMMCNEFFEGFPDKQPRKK
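Test system – S100A4 monomer (human) · Compound – single-point compound testing · Schedule – 5 min incubation before reading · Probe or stimulus – TAMRA-labelled myosin IIA heavy-chain peptide probe, 5 nM · Benchmarks – neutral control DMSO, positive control TFP · Medium – Calcium-containing HEPES buffer, pH 7.2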
ERAP1 inh – inhibitors of human ERAP1 aminopeptidase | inhibition, % at 10.7 µM | recombinant ERAP1, Leu-AMC fluorescence, 60 min | hit rate 0.15% among 340,000;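 active = mean replicate inhibition of at least 30%, or all replicates individually reaching that 30% level; inactive = mean below 30% and not every replicate reaching it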;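 note: 0% = neutral control wells and 100% = L-leucinethiol positive control wells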
SIRT5 block – inhibitors of human sirtuin-5 desuccinylase. Q9NXA8. Purified SirT5, succinyl-peptide AMC, trypsin-coupled fluorescence. inhibition, % at 15 µM. hit rate 1.1% among 330,000. AID 652115; in the data active = inhibition above about 15%
Target sequence (Q9NXA8 whole entry, looked up): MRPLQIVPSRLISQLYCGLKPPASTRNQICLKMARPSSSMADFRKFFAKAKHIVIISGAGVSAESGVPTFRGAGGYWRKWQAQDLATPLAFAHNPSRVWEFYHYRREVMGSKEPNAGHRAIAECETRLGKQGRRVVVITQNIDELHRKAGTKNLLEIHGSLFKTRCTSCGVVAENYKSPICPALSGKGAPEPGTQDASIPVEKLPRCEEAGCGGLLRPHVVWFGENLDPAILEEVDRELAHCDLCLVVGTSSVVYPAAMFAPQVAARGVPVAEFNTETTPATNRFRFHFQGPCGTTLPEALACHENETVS
CFTR F508del cor – CFTR F508del correction in bronchial cells | AID 720511 | hit rate 0.36% among 350,000 | CFBE cells, YFP halide quenching; stimulated with forskolin plus potentiator P3; % fluorescence drop versus neutral controls | activity (quench increase), % at 7.58 µM;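 active = mean added fluorescence quench of at least 8% versus neutral control, with both replicates also reaching 8%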;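 note: cells transiently co-express mutant CFTR-F508del with the halide-sensitive YFP; corrector assay measuring rescue of mutant channel to the surface after 24 h compound exposure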
* = called active by the depositor; · = not tested or not shown. Compounds with a hit are over-represented: about 3.1% of the library has one in this group of screens.

SMILES	rRNA inh HTS	S100A4 inh HTS	ERAP1 inh	SIRT5 block	CFTR F508del cor
O=c1c2ccccc2c(C=Nc2ccc(O)cc2)c(O)n1Cc1ccccc1	6	0	1	-13	-4
O=C(CSc1ncnc2[nH]ncc12)Nc1cccc(Oc2ccccc2)c1	-43*	-5	6	-2	0
CCC(=O)N[C@@H]1CC[C@@H](CC(=O)NCC2CC2)O[C@@H]1CO	2	-4	0	5	1
CCS(=O)(=O)N1CC2(C1)[C@@H](c1ccccc1)[C@@H](CO)N2Cc1ccc(F)cc1	-7	0	-2	6	1
COc1ccc(NCC(=O)N/N=C/c2c(C)nn(Cc3ccccc3)c2Cl)cc1	-14*	0	-1	-1	·
COc1ccc(-c2ccc([C@@H]3[C@H]4CN(Cc5ccc(F)cc5)CC(=O)N4[C@H]3CO)cc2)cc1	0	-9	0	1	-2
C[C@@H]1CCCCO[C@@H](CN(C)C(=O)C2CCCCC2)[C@H](C)CN([C@@H](C)CO)C(=O)c2cc(NC(=O)Cc3ccccc3)ccc2O1	-2	2	-1	13	-2
O=C(Cn1ccccc1=S)c1ccc(Cl)c(Cl)c1	-34*	9	4	-3	-1
Cc1ccc(S(=O)(=O)Nc2ccc3c(c2)CC(=O)N([C@@H](C)CO)C[C@H](C)[C@H](CN(C)CC2CCCCC2)O3)cc1	-11	-5	0	16*	2
Cc1ccccc1CN(C)CC(=O)Nc1cccc(S(=O)(=O)N(C)c2ccccc2)c1	-21*	-2	-2	0	0
CC(C)CC(=O)N1CCN(Cc2ccccc2[N+](=O)[O-])CC1	12	2	-5	32*	-4
Cc1ccccc1CN1C(=O)C(C)S/C1=N/N=C/c1ccco1 (stereo unspecified)	-23*	-5	4	-2	0
COc1ccc(CN(CC(O)COCc2ccccc2)S(=O)(=O)c2ccccc2Br)cc1OC (stereo unspecified)	-21*	0	-2	-1	3
Cc1ccc(NC(=O)CNCc2ccccc2)c(Br)c1	-28*	-5	0	-5	-1
COc1cccc(S(=O)(=O)N(C)C[C@H]2Oc3cc(C#CCC(C)C)ccc3S(=O)(=O)N([C@H](C)CO)C[C@H]2C)c1	-2	5	0	-5	-3
CCOc1cccc2sc(N(CCCN(C)C)C(=O)c3ccc(S(=O)(=O)N(CC)Cc4ccccc4)cc3)nc12	-54	1	0	2	-1
COC(=O)C1=C/c2ccccc2C(C2CC2)N(Cc2ccc(OC)cc2)/C=C\1C(=O)OC (stereo unspecified)	·	0	1	0	5
Cc1cccc(N/C=C(\[N+](=O)[O-])S(=O)(=O)c2ccccc2)c1C	9	1	-1	-7	-1
C[C@@H]1CN([C@H](C)CO)C(=O)c2cc(-c3ccccc3)cnc2O[C@H]1CN(C)Cc1cccnc1	4	-5	0	-3	-3
COc1ccc(C(=O)N2CCN(c3ccccc3OC)CC2)cc1	3	1	·	·	1
CCCC(=O)Nc1ccc2c(c1)C(=O)N(C)C[C@H](OC)[C@@H](C)CN(C(=O)c1ccncc1)[C@H](C)CO2	1	1	2	-3	1
CCN1CCN(C(c2cccs2)C(C)NC(=S)Nc2cc(C)ccc2C)CC1 (stereo unspecified)	0	8	-2	16*	-1
CO[C@H]1CN(C)C(=O)c2cc(NC(=O)Nc3cc(Cl)cc(Cl)c3)ccc2OC[C@@H](C)NC[C@H]1C	-2	·	·	103*	0
CCCCCCN1C[C@@H](n2cc(C3CC3)nn2)[C@H](O)C[C@@H]1c1ccc(OC)cc1	-19	-3	1	23*	3
Nc1nc(SCC(=O)Nc2ccc3c(c2)CCC3)n[nH]1	4	2	4	-3	·
SMILES	rRNA inh HTS	S100A4 inh HTS	ERAP1 inh	SIRT5 block	CFTR F508del cor
CC1=C(C(=O)OC2CCCCC2)C(c2cccc([N+](=O)[O-])c2)NC(=O)N1 (stereo unspecified)	-12	1	2	-3	0
CN1[C@@H]2Cn3c(ccc(-c4ccccc4)c3=O)[C@H]1[C@@H](C(=O)NCC1CC1)[C@@H]2CO	1	-1	0	-5	0
C[C@H]1CN([C@@H](C)CO)C(=O)c2ccccc2-c2ccccc2CO[C@H]1CN(C)C(=O)c1ccccc1	-2	0	1	2	1
O=C(NCC[C@@H]1CC[C@H](NC(=O)c2ccccc2F)[C@@H](CO)O1)c1ccc2c(c1)OCO2	-1	-6	-2	16*	0
CCc1ccccc1NC(=O)CNC(=O)CNC(=O)c1cccs1	16	-6	0	53*	1
C[C@@H]1CN([C@H](C)CO)C(=O)Cc2cc(NC(=O)CCN3CCOCC3)ccc2O[C@@H]1CN(C)Cc1ccccc1	4	5	-2	3	0
C[C@@H]1CN([C@@H](C)CO)C(=O)c2cccc(NS(=O)(=O)c3ccc(F)cc3)c2O[C@H]1CN(C)C	1	9	3	2	-1
COc1ccc(NC2=C(C(C)=O)C(c3ccccc3)C(C(C)=O)C(C)(O)C2)cc1 (stereo unspecified)	-27*	-9	5	-1	-1
Cc1cc(NC(=O)COC(=O)c2cc([N+](=O)[O-])ccc2N2CCOCC2)ccc1Br	-18*	1	4	2	-1
CCCN1C[C@@H](C)[C@H](OC)CN(C)C(=O)c2cc(NC(=O)COC)ccc2OC[C@@H]1C	-1	·	·	·	0
C[C@H](CO)N1C[C@H](C)[C@@H](CN(C)Cc2ccncc2)Oc2ccc(NC(=O)C3CCCCC3)cc2C1=O	-1	2	-3	1	2
CC(C)=CCN1CCN(Cc2cn(C(C)C)c3ccccc23)CC1CCO (stereo unspecified)	7	-4	-1	22*	-4
CCCCCC(=O)N/N=C/c1ccc([N+](=O)[O-])o1	6	-4	6	3	0
CCn1c2ccccc2c2cc(/C=N/n3c(-c4cc(C)[nH]n4)n[nH]c3=S)ccc21	-31*	-6	0	-1	1
Cc1cc2oc(C(=O)N3CCN(CCc4ccccn4)CC3)c(C)c2cc1C	-28*	-5	-2	-1	-1
CCOC(=O)c1cc(C)n(-c2ccc(Cl)cc2)c1C	-23*	5	·	3	-1
O=C(C[C@@H]1C[C@H]2c3cc(NS(=O)(=O)c4ccc(F)cc4)ccc3O[C@H]2[C@H](CO)O1)NCc1ccc(-c2ccccc2)cc1	3	-1	2	20*	-5
CCOC(=O)CN(C(=O)CSc1nnc(CNc2ccc(C)cc2C)o1)c1ccccc1	-23*	-6	6	-2	·
COc1nc(-c2ccccc2)cc(-c2ccc3c(c2)OCO3)c1C#N	10	-3	2	-5	17*
